# Experimental data as given in ChEMBL document CHEMBL4190282, “The Conjugated Double Bond of Coniferyl Aldehyde Is Essential for Heat Shock Factor 1 Mediated Cytotoprotection” (J Nat Prod, 2017).
# The source made the active and inactive calls. The calls are words filed in the database; no cut-off is given here.
# Tests used:
# MEF [1] = assay: Cytoprotective activity against cisplatin-induced PARP cleavage in HSF1 deficient MEF at 3 uM pretreated for 1 hr followed by cisplatin addition measured after 24 hrs by immunoblotting analysis; assay type: functional, cell-based; details: Mus musculus
# Procedure, shortened: (§1)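 HSF1+/+ or HSF1−/− MEFs in DMEM with heat-inactivated 10% FBS, nonessential amino acids, glutamine, HEPES, 37 °C, 5% CO2. 1 h pretreatment at 3 μM, then 0.5 μM paclitaxel or 20 μM cisplatin for 24 h, or 10 Gy 137Cs γ-rays (3.81 Gy/min) for 48 h. Cleaved PARP and caspase-3 immunoblotted; bands normalized to loading control, fold-change vs negative control, ≥3 independent experiments.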
# L132 [2] = assay: Cytoprotective activity against paclitaxel-induced caspase3 cleavage in human L-132 cells at 3 uM pretreated for 1 hr followed by paclitaxel addition measured after 24 hrs by immunoblotting analysis; assay type: functional, cell-based
# Procedure, shortened: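 Human embryonic lung L132 cells in RPMI with 10% FBS. 1 h pretreatment at 3 μM, then 0.5 μM paclitaxel or 20 μM cisplatin for 24 h, or 10 Gy 137Cs γ-rays (3.81 Gy/min) for 48 h. Cleaved PARP and caspase-3 immunoblotted (ECL); bands normalized to loading control, fold-change vs negative control, ≥3 independent experiments.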
# [3] = target: T1, Heat shock factor protein 1 (Homo sapiens) (UniProt Q00613); assay: Activation of HSF1 in human NCI-H460 cells expressing pGL4-hsp25 construct assessed as upregulation of hsp25 promoter activity at 10 to 30 uM after 12 hrs by luciferase reporter gene assay; assay type: cell-based
# T1 sequence (whole entry): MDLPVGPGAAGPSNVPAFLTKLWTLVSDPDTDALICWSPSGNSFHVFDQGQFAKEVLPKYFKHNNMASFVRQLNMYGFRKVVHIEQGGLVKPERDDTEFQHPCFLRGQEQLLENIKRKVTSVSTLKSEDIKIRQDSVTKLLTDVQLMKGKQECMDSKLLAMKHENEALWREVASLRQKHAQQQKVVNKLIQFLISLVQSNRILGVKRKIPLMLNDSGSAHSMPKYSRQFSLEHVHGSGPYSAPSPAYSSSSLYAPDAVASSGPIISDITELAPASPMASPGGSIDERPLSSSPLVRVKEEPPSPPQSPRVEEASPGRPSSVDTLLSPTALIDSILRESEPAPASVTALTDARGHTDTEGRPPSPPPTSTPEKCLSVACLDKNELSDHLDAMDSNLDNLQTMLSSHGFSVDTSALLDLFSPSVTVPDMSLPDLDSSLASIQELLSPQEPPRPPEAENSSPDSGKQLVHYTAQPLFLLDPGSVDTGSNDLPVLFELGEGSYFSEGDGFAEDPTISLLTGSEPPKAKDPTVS
# Procedure, shortened: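 NCI-H460 cells stably carrying hsp25 or hsp70 promoter–luciferase reporters, seeded, treated after 24 h at 10 or 30 μM and harvested 12 h later. Lysate luciferase normalized to β-galactosidase; mean of three independent experiments, fold-change vs negative control.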
# MEF [4] = assay: Cytoprotective activity against IR-induced PARP cleavage in HSF1 deficient MEF at 3 uM pretreated for 1 hr followed by 10 Gy irradiation measured after 48 hrs by immunoblotting analysis; assay type: functional, cell-based; details: Mus musculus; procedure, shortened: as §1
# L132 [5] = assay: Cytoprotective activity against cisplatin-induced cell death in human L-132 cells at 3 uM pretreated for 1 hr followed by cisplatin addition measured after 24 hrs by FACS analysis; assay type: functional, cell-based
# Procedure, shortened: (§2)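 L132 cells in RPMI with 10% FBS. 1 h pretreatment at 3 μM, then 0.5 μM paclitaxel or 20 μM cisplatin for 24 h, or 10 Gy γ-rays for 48 h. Cells trypsinized, washed, stained with propidium iodide and analysed by flow cytometry. Means ± SD of ≥3 independent experiments, fold-change vs negative control.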
# L132 [6] = assay: Cytoprotective activity against paclitaxel-induced cell death in human L-132 cells at 3 uM pretreated for 1 hr followed by paclitaxel addition measured after 24 hrs by FACS analysis; assay type: functional, cell-based; procedure, shortened: as §2
# MEF [7] = assay: Cytoprotective activity against paclitaxel-induced PARP cleavage in HSF1 deficient MEF at 3 uM pretreated for 1 hr followed by paclitaxel addition measured after 24 hrs by immunoblotting analysis; assay type: functional, cell-based; details: Mus musculus; procedure, shortened: as §1
# [8] = target: T2, Heat shock factor protein 1 (Mus musculus) (UniProt P38532); assay: Activation of HSF1 in MEF assessed as protection against IR-induced caspase3 cleavage at 3 uM pretreated for 1 hr followed by 10 Gy irradiation measured after 48 hrs by immunoblotting analysis; assay type: cell-based; procedure, shortened: as §1
# T2 sequence (whole entry): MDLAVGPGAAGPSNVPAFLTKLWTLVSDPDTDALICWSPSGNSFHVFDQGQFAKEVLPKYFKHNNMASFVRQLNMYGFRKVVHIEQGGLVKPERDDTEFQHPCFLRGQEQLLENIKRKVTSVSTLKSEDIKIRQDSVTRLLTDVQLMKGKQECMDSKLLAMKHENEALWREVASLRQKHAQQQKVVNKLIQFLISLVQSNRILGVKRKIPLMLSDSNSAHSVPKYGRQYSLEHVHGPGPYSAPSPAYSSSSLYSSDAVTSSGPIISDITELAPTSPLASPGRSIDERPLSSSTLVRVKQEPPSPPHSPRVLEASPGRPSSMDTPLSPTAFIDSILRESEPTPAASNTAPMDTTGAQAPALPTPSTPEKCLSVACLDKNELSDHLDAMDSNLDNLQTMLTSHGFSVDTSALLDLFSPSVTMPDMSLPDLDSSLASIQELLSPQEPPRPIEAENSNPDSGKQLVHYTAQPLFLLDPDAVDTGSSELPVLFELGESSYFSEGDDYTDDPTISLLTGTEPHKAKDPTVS
# L132 [9] = assay: Cytotoxicity against human L-132 cells assessed as reduction in cell viability up to 20 uM after 24 hrs by MTT assay; assay type: cell-based; details: l132, 24 h
# Procedure, shortened: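 L132 cells treated 24 h at indicated doses up to 20 μM. MTT (5 mg/mL in PBS) 4 h at 37 °C, formazan dissolved in DMSO, absorbance at 540 nm converted to cell number via calibration curve. Celastrol positive control.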
# [10] = target: T1, Heat shock factor protein 1 (Homo sapiens); assay: Activation of HSF1 in human L132 cells assessed as increase in HSP70 protein levels at 3 uM after 12 hrs by immunoblotting analysis; assay type: cell-based
# Procedure, shortened: (§3)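 L132 cells treated at 3 μM for 12 h, or at various doses for 12 h, or at 3 μM over a time course. Lysates resolved by SDS-PAGE, blotted to nitrocellulose, milk-blocked, primary antibodies 18 h at 4 °C, ECL detection. HSP27, HSP70 and Ser326-phospho-HSF1 bands normalized to loading control; ≥3 independent experiments; celastrol 1 μM positive control.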
# [11] = target: T1, Heat shock factor protein 1 (Homo sapiens); assay: Induction of HSF1 phosphorylation at Ser326 residue in human L-132 cells at 3 uM after 12 hrs by immunoblotting analysis; assay type: cell-based; procedure, shortened: as §3
# Mus musculus = assay: Protection against IR-induced reduction in circulating neutrophils in ICR mouse at 10 mg/kg, ip administered once before and three times after 4.5 Gy irradiation measured after 9 days; assay type: functional, organism-based
# Procedure, shortened: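 Female ICR mice (5–6 weeks) given 4.5 Gy whole-body IR, dosed ip at 10 mg/kg once before and three times after IR; 5 per group, sacrificed day 9. BM cellularity from H&E (hematopoietic cells per 200×200 μm area); peripheral WBC, lymphocytes, neutrophils; Ki67 IHC counted in five fields per femur; relative spleen weight vs control. Means ± SD, Student's t test.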
Activity [3],Activity [8],Activity [10],Activity [11],SMILES,Activity (MEF [1]),Activity (L132 [2]),Activity (MEF [4]),Activity (L132 [5]),Activity (L132 [6]),Activity (MEF [7]),Activity (L132 [9]),Activity (Mus musculus)
Active,Active,Active,Active,COc1cc(/C=C/CO)ccc1O [CONIFERYL ALCOHOL],inactive,Active,inactive,Active,Active,inactive,Non-Toxic,Active
Active,Active,Active,Active,COc1cc(/C=C/C=O)ccc1O [CONIFERYL ALDEHYDE],inactive,Active,inactive,Active,Active,inactive,Non-Toxic,Active
